NR2E3 ag-1: human photoreceptor-specific nuclear receptor agonism; CHO-S Gal4-NCOR/VP16-NR2E3 two-hybrid, luciferase; inhibition of corepressor binding, % at 3.98 µM; hit rate 0.35% among 360,000; AID 602229;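 active means inhibition above the mean of all tested compounds plus 3 SD, cut at about 70% in these data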;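 further: higher means lower luciferase signal from less NR2E3 corepressor binding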
Target sequence (Q9Y5X4 whole entry, looked up, the tested form may be a part): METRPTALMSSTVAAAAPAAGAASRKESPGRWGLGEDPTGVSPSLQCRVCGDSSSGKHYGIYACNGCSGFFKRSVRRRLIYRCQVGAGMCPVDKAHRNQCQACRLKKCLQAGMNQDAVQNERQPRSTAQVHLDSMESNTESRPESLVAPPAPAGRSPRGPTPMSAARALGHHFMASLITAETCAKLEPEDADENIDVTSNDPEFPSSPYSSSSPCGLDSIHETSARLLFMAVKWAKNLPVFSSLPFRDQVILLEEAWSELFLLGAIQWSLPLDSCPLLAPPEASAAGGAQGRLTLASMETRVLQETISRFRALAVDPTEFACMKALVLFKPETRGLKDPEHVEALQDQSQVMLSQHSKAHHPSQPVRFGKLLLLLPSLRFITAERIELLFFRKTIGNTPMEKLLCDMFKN
PG9 binder: binds the HIV-1 gp120 antibody PG9 | AID 624416 | hit rate 0.43% among 360,000 | inhibition, % at 6.7 µM | TR-FRET gp120-PG9 antibody binding; in the data active means inhibition above about 8.5%
NR2E3 ag-2: NR2E3 (human) agonism | Q9Y5X4 | GST-NR2E3/biotin-RetCOR TR-FRET, 1536-well | inhibition of corepressor binding, % at 4.78 µM | hit rate 0.12% among 320,000 | AID 2300;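 active means percent inhibition above the cutoff of mean plus 3 SD of all tested compounds, set per screening campaign, cut at about 20% in these data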
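Assay system: NR2E3–RetCOR corepressor complex. Quantity: 1.35 nM GST-NR2E3. Buffer or medium: pH 7.5 Tris-based buffer. Reagent: biotinylated RetCOR corepressor at 7 nM final. Schedule: 5 h at 4 °C. Detection: TR-FRET, emission read at 617 and 671 nm. Replicates: one well per compound, singlicate testing.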
NR1D1 modulator: modulates human Rev-erb alpha binding to DNA; Rev-erbα–FITC-DNA binding, fluorescence polarization, 90 min; activity, % at 10 µM; hit rate 0.79% among 370,000;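 active means activity above about 14%, limit read from the data; passing the limit was not always enough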
PG9 bind confirm: PG9 antibody binding, confirmed | shares compounds with PG9 binder | hit rate 90% among 1,500 | AID 651571 | inhibition, % at 6.7 µM | TR-FRET PG9 antibody binding, biochemical; in the data active means inhibition above about 9%
PGV04 Ab binding: PGV04 control antibody binding, counter-screen; shares compounds with PG9 binder; TR-FRET PGV04 antibody-gp120 binding, biochemical; inhibition, % at 6.7 µM; hit rate 95% among 1,500; in the data active means inhibition above about 9.5%
NR1D1 mod conf: confirmation of modulators of human Rev-erb alpha DNA binding. hit rate 61% among 3,000. activation, % at 25 µM. Rev-erb alpha FITC-DNA binding, fluorescence polarization, 90 min. shares compounds with NR1D1 modulator. AID 1259319;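 active means activation at or above a set limit, or at least 3 SD above the negative control mean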
RORg DNA counter: counter-screen for Rev-erb alpha modulators: RORgamma DNA binding | shares compounds with NR1D1 modulator | purified RORgamma protein-FITC-DNA binding, fluorescence polarization | IC50, µM | hit rate 8% among 910;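 active means Compounds whose fitted half-maximal concentration for disrupting protein-DNA binding is below 10 micromolar; the record names Rev-erb in its text, so the target is in doubt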
Of the large screens only hits and unclear results are named; the others gave an inactive call (follow-up assays come after a bar, where shown). Hits are enriched below; roughly 1.5% of the tested compounds scored in any of these assays.

Cc1cc(-c2cccc(Br)c2)c(C#N)c(N)n1	PG9 binder 33.5, NR1D1 modulator 21.3 | PG9 bind confirm 37.9 | PGV04 Ab binding 61.3 | NR1D1 mod conf inactive
Brc1cc(Br)c2nc3c(cc2c1)CCC3	PG9 binder 51.7, NR1D1 modulator 33.4 | PG9 bind confirm 57.6 | PGV04 Ab binding 66.5 | NR1D1 mod conf 22.8
COc1cnc(-c2ccccn2)[nH]c1=O	none
COC(=O)[C@]1(C)CN(C(=O)OC(C)(C)C)C2=C1C(=O)C[C@@](C)(C(=O)OC(C)(C)C)C2	none (no result: NR2E3 ag-1, PG9 binder, NR2E3 ag-2)
Cc1cccc2cc(C#N)c(SCC(=O)N3CCC(C)CC3)nc12	PG9 binder 8.8, NR1D1 modulator 53.2 | PG9 bind confirm 12.1 | PGV04 Ab binding 16.1 | NR1D1 mod conf 64.6 | RORg DNA counter inactive
CCn1c(=O)c(-c2nc3ccccc3[nH]2)c(O)c2ccccc21	PG9 binder 44.5, NR1D1 modulator 31.9 (no result: NR2E3 ag-1) | PG9 bind confirm 42.6 | PGV04 Ab binding 49.4 | NR1D1 mod conf inactive
COc1ccccc1NC(=O)N1CCN(c2cccc(C(F)(F)F)c2)CC1	none
O=C(NCc1ccccc1)C1(C(=O)C2CC2)CC(c2ccccn2)=NO1 (stereo not given)	none (no result: NR2E3 ag-1, PG9 binder, NR2E3 ag-2)
Cc1cccc2cc(C#N)c(SCC(=O)N3CC(=O)Nc4ccccc43)nc12	PG9 binder 30.5, NR1D1 modulator 89.7 | PG9 bind confirm 46.1 | PGV04 Ab binding 74.5 | NR1D1 mod conf 66.9 | RORg DNA counter inactive
COc1cc2c(cc1OC)CN(C(=O)CCOc1ccccc1C)CC2	none
Cn1c(/C(C#N)=C(\O)c2cc(Cl)sc2Cl)nc2ccccc21	none
CCCn1c(=O)c(-c2nc3ccccc3[nH]2)c(O)c2ccccc21	PG9 binder 50.0, NR1D1 modulator 26.5 | PG9 bind confirm 61.9 | PGV04 Ab binding 70.9 | NR1D1 mod conf inactive
C/C(=N\Nc1ncc(Cl)cc1Cl)c1ccccn1	none (no result: PG9 binder, NR2E3 ag-2, NR1D1 modulator)
N#Cc1ccc(Cn2ccc3ccc(-c4ccc5ccn(C(=O)C6CCC6)c5c4)cc32)cc1	none (no result: NR2E3 ag-1, PG9 binder, NR2E3 ag-2)
COc1ccc2c(c1)CN1CN(Cc3ccccc3)S(=O)(=O)CC21 (stereo not given)	none (no result: NR2E3 ag-1, PG9 binder, NR2E3 ag-2)
Cc1ccccc1N(C(=O)c1snc(C(N)=O)c1N)C(C(=O)NCc1ccccc1)c1ccc(O)cc1 (stereo not given)	PG9 binder 29.8, NR1D1 modulator 18.7 | PG9 bind confirm 30.8 | PGV04 Ab binding 45.0 | NR1D1 mod conf inactive
FC(F)(F)c1cccc(Sc2cc(C(F)(F)F)nc(-c3ccccn3)n2)c1	none
N#Cc1nc(-c2ccc(OCc3ccccc3)cc2)oc1N1CCC(C(N)=O)CC1	PG9 binder 9.5, NR1D1 modulator 41.5 | PG9 bind confirm 9.1 | PGV04 Ab binding 15.5 | NR1D1 mod conf inactive
C=CCOC(=O)c1sc(NC(=O)c2ccc(OC)cc2)nc1C	PG9 binder 18.1, NR1D1 modulator 38.6 | PG9 bind confirm 22.0 | PGV04 Ab binding 38.8 | NR1D1 mod conf 24.9
COc1ccc(-c2nc(C#N)c(N3CCC(C(N)=O)CC3)o2)cc1	none
COc1ccc(NC(=O)NNC(=O)COc2ccc3cc(Br)ccc3c2)c(OC)c1	PG9 binder 60.6, NR1D1 modulator 118.2 | PG9 bind confirm 63.0 | PGV04 Ab binding 74.1 | NR1D1 mod conf 111.0 | RORg DNA counter inactive
Cc1ccccc1NC(=O)c1sc(NC(=O)COc2ccccc2)c(C#N)c1C	PG9 binder 34.4, NR1D1 modulator 73.8 | PG9 bind confirm 36.8 | PGV04 Ab binding 52.5 | NR1D1 mod conf 58.1 | RORg DNA counter inactive
COc1ccc2cc(OCC(=O)NNC(=O)Nc3ccc(F)cc3)ccc2c1	PG9 binder 22.9, NR1D1 modulator 42.1 | PG9 bind confirm 34.4 | PGV04 Ab binding 44.8 | NR1D1 mod conf 34.9 | RORg DNA counter 3.07
C#CCOCCOCCOCCNc1nc(N2CCN(C(=O)[C@H](CCCCN)n3cc(CC(C)O)nn3)CC2)nc(N2CCN(C(=O)[C@H](CCCCN)n3cc(CC(C)O)nn3)CC2)n1 (stereo not given in full)	none
CCOc1ccc(C(=O)Nc2nc(C)c(C(=O)OC)s2)cc1	PG9 binder 11.9, NR1D1 modulator 49.6 | PG9 bind confirm 38.0 | PGV04 Ab binding 71.1 | NR1D1 mod conf 80.8 | RORg DNA counter inactive
